Experimental data taken from PMC7245552 (Cell chemical biology, 2020).
Residue numbers refer to the chain shown, from its start. Numbers in names are those of the source.

How the values were obtained:
K2P2.1 (TREK-1) [1] = conditions: read-out: EC50 (ML335) activation, ref Lolicato et al., 2017; cited from earlier work
K2P2.1 I110D = biological target: T1, K2P2.1 I110D (Mus musculus, UniProt P97438, I125D); test: TEVC recordings in Xenopus oocytes, K2P2.1 I110D; type: cell-based, Murine
T1 sequence (P97438 1-411 isoform P97438-2 I110D): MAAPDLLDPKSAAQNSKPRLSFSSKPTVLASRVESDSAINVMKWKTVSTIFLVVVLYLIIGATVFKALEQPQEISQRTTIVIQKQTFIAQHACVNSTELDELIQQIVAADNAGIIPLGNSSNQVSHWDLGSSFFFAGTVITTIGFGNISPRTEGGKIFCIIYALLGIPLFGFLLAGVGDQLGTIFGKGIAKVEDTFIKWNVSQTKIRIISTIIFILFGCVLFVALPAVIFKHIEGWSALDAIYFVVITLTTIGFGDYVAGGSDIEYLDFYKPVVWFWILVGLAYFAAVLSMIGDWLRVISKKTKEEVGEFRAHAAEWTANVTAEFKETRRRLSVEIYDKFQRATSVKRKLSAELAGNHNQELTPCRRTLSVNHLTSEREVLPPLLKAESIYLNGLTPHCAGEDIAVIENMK

K2P2.1 I110D/N147E = biological target: T2, K2P2.1 I110D/N147E (Mus musculus, UniProt P97438, I125D/N162E); test: TEVC recordings in Xenopus oocytes, K2P2.1 I110D/N147E; type: cell-based, Murine; conditions: I110D/N147E pair; T = 298K
T2 sequence (P97438 1-411 isoform P97438-2 I110D/N147E): T1 sequence (P97438 1-411 isoform P97438-2 I110D) with N147E
Procedure, shortened: (§1)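 Coupling energy was computed as ΔΔGΩ = RT lnΩ, with R=1.987 cal mol−1 deg−1 and T=298 K. Inputs were RuR inhibition measurements by TEVC in X. laevis oocytes expressing murine mutant channels: −80 mV hold, 500 ms ramp −140 to +50 mV, ND96 perfusion. IC50s came from a Hill fit with coefficient −1.0, using ≥3 oocytes from ≥2 batches per point.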

K2P2.1 I110D/N147D = biological target: T3, K2P2.1 I110D/N147D (Mus musculus, UniProt P97438, I125D/N162D); test: TEVC recordings in Xenopus oocytes, K2P2.1 I110D/N147D; type: cell-based, Murine; conditions: I110D/N147D pair; T = 298K
T3 sequence (P97438 1-411 isoform P97438-2 I110D/N147D): T1 sequence (P97438 1-411 isoform P97438-2 I110D) with N147D
Procedure, shortened: as §1

K2P2.1 I110E = biological target: T4, K2P2.1 I110E (Mus musculus, UniProt P97438, I125E); test: TEVC recordings in Xenopus oocytes, K2P2.1 I110E; type: cell-based, Murine; conditions: K2P2.1 I110E versus K2P2.1 I110D
T4 sequence (P97438 1-411 isoform P97438-2 I110E): T1 sequence (P97438 1-411 isoform P97438-2 I110D) with D110E
Procedure, shortened: (§2)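 Murine channel cRNA (0.1–6 ng) injected into defolliculated stage V–VI X. laevis oocytes kept at 18°C in ND96 with antibiotics. TEVC 24–48 h later with constant ND96 perfusion; −80 mV hold, 500 ms ramp −140 to +50 mV. Ruthenium compounds were freshly dissolved in ND96. Block corrected for uninjected-oocyte basal current. ≥3 oocytes from ≥2 batches per point; IC50 from Hill fit, coefficient fixed −1.0.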

K2P10.1 (TREK-2) = biological target: T5, K2P10.1 (TREK-2) (Mus musculus, UniProt Q8BUW1); test: TEVC recordings in Xenopus oocytes, K2P10.1; type: cell-based, Murine
T5 sequence (Q8BUW1 1-535): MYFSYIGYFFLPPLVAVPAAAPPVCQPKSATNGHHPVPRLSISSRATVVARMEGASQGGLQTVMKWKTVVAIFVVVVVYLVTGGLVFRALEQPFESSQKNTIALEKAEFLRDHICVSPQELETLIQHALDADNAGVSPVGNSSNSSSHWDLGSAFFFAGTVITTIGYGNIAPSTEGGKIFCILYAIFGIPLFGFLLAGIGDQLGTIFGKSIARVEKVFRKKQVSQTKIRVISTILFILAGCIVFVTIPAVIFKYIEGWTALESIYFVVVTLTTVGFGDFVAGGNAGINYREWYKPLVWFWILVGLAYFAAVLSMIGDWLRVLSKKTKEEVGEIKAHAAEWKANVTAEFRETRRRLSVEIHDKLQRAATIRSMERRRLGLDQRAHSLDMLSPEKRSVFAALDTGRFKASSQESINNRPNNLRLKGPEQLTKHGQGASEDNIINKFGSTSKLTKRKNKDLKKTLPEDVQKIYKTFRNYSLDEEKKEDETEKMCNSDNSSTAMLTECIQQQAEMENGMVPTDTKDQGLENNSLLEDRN
Procedure, shortened: as §2

K2P2.1 (TREK-1) [2] = biological target: T6, K2P2.1 (TREK-1) (Mus musculus, UniProt P97438); test: TEVC recordings in Xenopus oocytes, K2P2.1; type: cell-based, Murine; conditions: 100 μM Ru360 applied to K2P2.1 (TREK-1)
T6 sequence (P97438 1-411 isoform P97438-2): T1 sequence (P97438 1-411 isoform P97438-2 I110D) with D110I
Procedure, shortened: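 Oocytes expressing murine wild-type channel were perfused with ND96 until current was stable, then with 100 μM Ru360 freshly prepared in ND96 and kept light-protected, until current stabilised again. Currents were elicited from a −80 mV hold by a 500 ms ramp −140 to +50 mV. Fractional block was corrected for basal current averaged from uninjected oocytes (n=14).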

crystal structure = biological target: the molecule itself; test: crystal structure

Molecule: CS(=O)(=O)Nc1ccc(C(=O)NCc2ccc(Cl)cc2Cl)cc1 [ML335]
- EC50 (K2P2.1 (TREK-1) [1]): 14.3 ± 2.7 µM
- EC50 (K2P2.1 I110D; read-out: EC50 (ML335) activation, TEVC): 11.8 ± 2.3 µM

Molecule: N.N.N.N.N.N.N.N.N.N.N.N.N.N.[Cl-].[Cl-].[Cl-].[Cl-].[Cl-].[Cl-].[O-2].[O-2].[Ru+3].[Ru+3].[Ru+4] [RuR, Ruthenium Red]
- ΔΔG coupling energy, double mutant cycle analysis of RuR binding (K2P2.1 I110D/N147E): -0.3 kcal/mol
- ΔΔG coupling energy, double mutant cycle analysis of RuR binding (K2P2.1 I110D/N147D): -4.1 kcal/mol
- RuR inhibition fold weaker than that observed for K2P2.1 I110D (K2P2.1 I110E): ~ 50 fold

Molecule: Ru360
- Ru360 IC50 fold weaker than that for RuR (K2P10.1 (TREK-2)): > 10 fold
- Effect on channel current (K2P2.1 (TREK-1) [2]): no effect
- Ru360 IC50 fold weaker than that for RuR (K2P2.1 I110D): > 10 fold

B1: K2P2.1 (TREK-1)CRYST I110D (domain or fragment, mouse, UniProt P97438-2 21-322, looked up)
chain: SFSSKPTVLASRVESDSAINVMKWKTVSTIFLVVVLYLIIGATVFKALEQPQEISQRTTIVIQREKFLRAHPCVSDQELDELIQQIVAADNAGIIPLGASSNQVSHWDLGSSFFFAGTVITTIGFGNISPRTEGGKIFCIIYALLGIPLFGFLLAGVGDQLGTIFGKGIAKVEDTFIKWNVSQTKIRIISTIIFILFGCVLFVALPAVIFKHIEGWSALDAIYFVVITLTTIGFGDYVAGGSDIEYLDFYKPVVWFWILVGLAYFAAVLSMIGDWLRVICKKTKEAVGEFRAHAAEWTANVT
- binding result (crystal structure): binds
